Measurements: PMC6684861 (Traffic (Copenhagen, Denmark), 2018)
Primed or numbered codes have the meaning given here. No end group written: not given here. FITC′ = fluorescein isothiocyanate label

Columns and labels:
ImpαΔIBB = ImpαΔIBB (Mus musculus, UniProt P52293); assay: X-ray crystallography of ImpαΔIBB-NLS peptide complexes; format: binding, murine; conditions: estimated from electron density
Procedure, shortened: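 ImpαΔIBB (15 mg/ml in 20 mM Tris pH 7.8, 125 mM NaCl, 5 mM DTT) was mixed with test NLS peptide at 1.25:1 molar excess. Crystals were grown by hanging-drop vapor diffusion. For two complexes the mother liquor was 0.7 or 0.8 M sodium citrate with 0.1 M HEPES pH 7.0. Rfree used 5% of reflections excluded from refinement. Geometry was checked with MolProbity.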

U2OS cells [1] = assay: Nuclear/cytosolic ratio of pol X-GFP adducts in transfected U2OS cells; format: cell-based, human; conditions: among the four mammalian enzymes, in the cell-types investigated
Procedure, shortened: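 U2OS cells in RPMI 1640 with 10% FBS (37 °C, 5% CO2) were seeded at 10,000 cells/chamber. They were transfected (Lipofectamine 2000, 1:4 DNA:reagent) with wild-type or NLS-mutant polymerase-GFP plasmids, then fixed at 24 h (3.7% formaldehyde), permeabilized and stained with CellMask and a nuclear stain. Confocal GFP intensity was measured in nuclear and cytoplasmic ROIs of ≥30 cells/construct. Ratios were averaged with ±2 SD outliers removed, then analysed by ANOVA/Tukey.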

U2OS cells [2] = conditions: compared with pol λ in U2OS cells; ref [24]; cited from earlier work
Impα = conditions: ref [24]; cited from earlier work

Substance | occupancy of the minor binding pocket (ImpαΔIBB) | extent of nuclear localization, in words (U2OS cells [1]) | nuclear/cytosolic ratio of pol β (U2OS cells [2]) | binding affinity of NLS for the minor binding pocket of Impα (Impα)
pol λ NLS: bipartite N-terminal NLS of pol λ (KAFPKRQKIHADASSKVLAKIPRREEGK-{FITC′}) | ~ 70% | greatest extent of nuclear localization |  | 
DNA polymerase β [pol β] |  |  | ~ 3 | highly selective binding affinity for the minor binding pocket of Impα
